Results published in ChEMBL document CHEMBL3779860, “A Designed Tryptophan- and Lysine/Arginine-Rich Antimicrobial Peptide with Therapeutic Potential for Clinical Antibiotic-Resistant Candida albicans Vaginitis” (J Med Chem, 2016).
Active and inactive are the calls of the source. The calls are words filed in the database; no cut-off is given here.

Assays:
[1] = test system: Candida albicans; assay: Antimicrobial activity against antibiotic resistant Candida albicans clinical isolate 08030809 assessed as clone count at 5 times MIC after 6 hrs by colony counting assay (reference value: 14536 +/- 2467 CFU); assay type: functional
[2] = test system: Candida albicans; assay: Antimicrobial activity against antibiotic resistant Candida albicans clinical isolate 08030809 in mouse vaginitis model assessed as decrease in colony count in lavage liquid of vagina at 50 ug administered as intravaginal instillation measured on day 16; assay type: functional
[3] = test system: Mus musculus; assay: Antiinflammatory activity in antibiotic resistant Candida albicans clinical isolate 08030809 induced mouse vaginitis model assessed as reduction in IL-1beta secretion in vaginal tissue administered as intravaginal instillation measured on day 10 by ELISA; assay type: functional, organism-based; conditions: Vagina
Outline: (§1)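 Same estradiol-primed mouse model, infected intravaginally with C. albicans 08030809 and treated by intravaginal instillation (20 µL/mouse). Vaginal canals excised on day 10 of treatment and homogenised in 0.9% NaCl. Supernatant taken after 2,000 g for 15 min. TNF-α, IL-6, IL-1β and IL-10 measured by ELISA. Mean ± SE of three independent experiments; unpaired t-test versus vehicle.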

[4] = test system: Mus musculus; assay: Antiinflammatory activity in antibiotic resistant Candida albicans clinical isolate 08030809 induced mouse vaginitis model assessed as reduction in IL-6 secretion in vaginal tissue at 50 ug administered as intravaginal instillation measured on day 10 by ELISA; assay type: functional, Vagina; outline: as §1
[5] = test system: Candida albicans; assay: Antimicrobial activity against antibiotic resistant Candida albicans clinical isolate 08030809 in mouse vaginitis model assessed as decrease in colony count in lavage liquid of vagina at 50 ug administered as intravaginal instillation measured on day 6; assay type: functional
[6] = test system: Candida albicans; assay: Antimicrobial activity against antibiotic resistant Candida albicans clinical isolate 08030809 assessed as clone count at 10 times MIC after 3 hrs by colony counting assay (reference value: 3687 +/- 543 CFU); assay type: functional
[7] = test system: Candida albicans; assay: Antimicrobial activity against antibiotic resistant Candida albicans clinical isolate 08032821 compound treated in NaCl solution measured after 36 hrs by disc diffusion method; assay type: functional; conditions: isolate 08032821, 36 h
Outline: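 Salt-tolerance test: peptide at 2 mg/mL was prepared in sterile ddH2O, in 150 mM NaCl, or in PBS (150 mM NaCl, 2.7 mM KCl, 1.5 mM KH2PO4, 8 mM K2HPO4, pH 7.2). Anti-C. albicans activity was then assessed by inhibition zone on Sabouraud medium with 0.7% agar.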

[8] = test system: Candida albicans; assay: Antimicrobial activity against antibiotic resistant Candida albicans clinical isolate 08030809 assessed as clone count at 5 times MIC after 3 hrs by colony counting assay (reference value: 3687 +/- 543 CFU); assay type: functional
[9] = test system: Candida albicans; assay: Effect on cell membrane integrity in antibiotic resistant Candida albicans clinical isolate 08030809 at MIC measured every 2 mins upto 20 mins by SYTOX green nucleic acid staining-based fluorescence assay; assay type: functional, organism-based
Outline: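 Exponential-phase C. albicans 08030809 was washed and resuspended at 10^6 CFU/mL in 10 mM PBS pH 7.4. Cells were loaded with 0.1 µM (final) SYTOX Green for 15 min at 37°C with shaking, then test samples were added. Fluorescence (ex 488/em 530 nm) was recorded every 2 min as RFU. Mean ± SE of five independent experiments.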

[10] = test system: Candida albicans; assay: Antimicrobial activity against antibiotic resistant Candida albicans clinical isolate 08030809 in mouse vaginitis model assessed as decrease in colony count in lavage liquid of vagina at 20 ug administered as intravaginal instillation measured on day 6; assay type: functional
[11] = test system: Candida albicans; assay: Antimicrobial activity against antibiotic resistant Candida albicans clinical isolate 08030809 assessed as clone count at 10 times MIC after 1 hr by colony counting assay (reference value: 228 +/- 23 CFU); assay type: functional

H-VKRWKKWRWKWKKWV-NH2
Activity [1]: 0 CFU | inhibition (INH) [2]: 83% | Activity [3]: Dose-dependent effect | inhibition (INH) [4]: 57% | inhibition (INH) [5]: 48% | Activity [6]: 0 CFU | MIC [7]: 2.65 µg/mL | Activity [8]: 0 CFU | Activity [9]: Active | inhibition (INH) [10]: 22% | Activity [11]: 0 CFU
